ChEMBL document CHEMBL1139843, “Novel sulfamide analogs of oleoylethanolamide showing in vivo satiety inducing actions and PPARalpha activation” (J Med Chem, 2007)
Calls of active or inactive are those of the source. The rule behind the calls is not given here.

Key:
[1] = target: T1, Peroxisome proliferator-activated receptor alpha (Homo sapiens, UniProt Q07869); experiment: Activation of human PPARalpha by GST pull down assay
T1 sequence (Q07869 whole entry): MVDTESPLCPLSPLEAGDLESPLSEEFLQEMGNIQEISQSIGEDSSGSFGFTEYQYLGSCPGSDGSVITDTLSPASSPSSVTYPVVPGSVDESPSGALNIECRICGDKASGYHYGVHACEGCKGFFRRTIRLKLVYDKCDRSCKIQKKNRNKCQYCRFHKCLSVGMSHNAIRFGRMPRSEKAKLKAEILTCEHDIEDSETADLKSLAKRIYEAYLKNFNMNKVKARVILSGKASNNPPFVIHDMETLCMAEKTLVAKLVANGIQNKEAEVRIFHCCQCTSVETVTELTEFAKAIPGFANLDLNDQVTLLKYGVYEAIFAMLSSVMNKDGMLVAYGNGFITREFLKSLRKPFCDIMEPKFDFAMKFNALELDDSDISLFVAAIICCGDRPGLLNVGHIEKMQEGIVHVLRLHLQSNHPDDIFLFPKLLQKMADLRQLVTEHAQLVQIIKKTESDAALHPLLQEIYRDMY
In short: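 GST or GST-TIF2 Sepharose beads, pre-blocked with 1 µg/µl BSA, incubated with 20 ng in vitro translated [35S]-labeled PPARalpha with or without compound. Unbound translated protein washed off with immunoprecipitation buffer, then bound receptor detected.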

[2] = target: T2, Peroxisome proliferator-activated receptor alpha (Homo sapiens) (UniProt Q07869); experiment: Agonist activity at human PPARalpha expressed in MCF7 cells transfected with co-activator TIF2 by luciferase reporter gene assay at 1 uM; assay type: functional, cell-based
T2 sequence (whole entry): T1 sequence (Q07869 whole entry)
In short: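 MCF-7 cells grown overnight in phenol red-free DMEM with 5% charcoal-treated FBS. Transfected with DOTAP liposomes carrying human ACO PPRE-luciferase reporter, wild-type hPPARalpha and full-length TIF2. Ligand or DMSO added 4 h after transfection, with medium topped up with charcoal-treated FBS. Cells lysed 16 h later. Luciferase normalized to protein, relative to DMSO-treated cells without overexpression; mean ± SD, n = 3-6.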

Rattus norvegicus [3] = experiment: Reduction in body weight of Wistar rat at 1 mg/kg, ip after 8 days; assay type: functional, organism-based; set-up: dose 1 mg/kg
In short: (§1)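 Normal Wistar rats, free-feeding, dosed 1 mg/kg i.p. daily for 8 days at dark-period onset. Compound suspended in Tween 80/saline. Body weight and plasma triglycerides compared with vehicle-treated rats; means ± SEM, n = 3-6, ANOVA.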

Rattus norvegicus [4] = experiment: Reduction in food intake in obese Zucker rat at 1 mg/kg, ip after 11 days; assay type: functional, organism-based; set-up: dose 1 mg/kg
In short: (§2)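 Genetically obese Zucker (fa/fa) rats, free-feeding, given 1 mg/kg i.p. daily for 11 days at dark-period onset, in Tween 80/saline. Cumulative relative weight gain (g/kg body weight, from day 1) and food intake compared with vehicle; means ± SEM, n = 3-6, ANOVA.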

Rattus norvegicus [5] = experiment: Reduction in plasma triglycerides in Wistar rat at 1 mg/kg, ip after 8 days; assay type: functional, organism-based; set-up: dose 1 mg/kg; in short: as §1
Rattus norvegicus [6] = experiment: Reduction in body weight gain in obese Zucker rat at 1 mg/kg, ip after 11 days; assay type: functional, organism-based; set-up: dose 1 mg/kg; in short: as §2
Rattus norvegicus [7] = experiment: Reduction in food intake in Wistar rat at 0.03 to 3 mg/kg, ip

Row | EC50 [1] | Activity [2] | Compound | also measured
1 | – | Active | Cc1cccc(Nc2cc(Cl)nc(SCC(=O)O)n2)c1C | –
2 | 0.11 µM | Active | CCCCCCCC/C=C\CCCCCCCC(=O)NCCO [OLEOYLETHANOLAMIDE] | –
3 | 0.524 µM | – | CCCCCCCC/C=C\CCCCCCCCNS(N)(=O)=O | –
4 | 0.1 µM | Active | CCCCCCCCCCCCCCCCCCNS(=O)(=O)NCCC | Activity (Rattus norvegicus [3]): Active; Activity (Rattus norvegicus [4]): Active; Activity (Rattus norvegicus [5]): Active; Activity (Rattus norvegicus [6]): Active
5 | > 10000 µM | inactive | CCCCCCCCCCCCCCCCCCNS(N)(=O)=O | Activity (Rattus norvegicus [7]): Active
6 | 21 µM | – | CCCCCCCCCCCCCCCCNS(=O)(=O)NCCC | –
7 | > 10000 µM | – | CCCCCCCCCCCCCCCCNS(N)(=O)=O | –

Row | Compound | EC50 [1] | Activity [2] | also measured
8 | CCCCCCCC/C=C\CCCCCCCCNS(=O)(=O)NCCC | 11 µM | – | –
